This is an account of results in PubChem BioAssay.

The nature of test [1]: reduced viability of SK-BR-3 breast cancer cells – cell-based, 24 h, human, pilot screen (AID 572;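 active = viability at or below 10% of carrier control in both of two separate runs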;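 also: compound exposure lasted between 18 and 24 h rather than exactly 24 h; 100% = carrier-treated control wells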). Particulars: SK-BR-3 viability, CellTiter-Glo luminescence, at 10 µM, stronger effect = lower value.
Test [2] is described as follows: HUVEC growth inhibition – cell-based, human, primary screen (AID 575;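 active = viability at or below 30% in both replicate assays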;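 also: 100% = median of untreated cell wells with 0.1% DMSO on each plate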). To be noted: HUVEC proliferation, CellTiter-Glo luminescence, 72 h; at 10 µM; stronger effect = lower value. Summed up:
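system = HUVEC primary cells | amount = 1250 cells/well | buffer or medium = supplemented EBM, 2% fetal bovine serum | dosing = single-point 10 µM, DMSO 0.1% final | times = 72 h compound incubation | detection = CTG luminescence | read-out = % viability relative to median vehicle-well signal on each plate | control set = vehicle and MePR control wells | format = collagen-coated 384-well format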
A general note: Cellular ATP, detected with luciferase, serves as a proxy for viable cell number.

Test [3] is described as follows: H69AR cell proliferation blockers – human, duplicate replicates, primary screen (AID 580).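 Also: 100% = mean luminescence of untreated wells and 0% = no signal.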 To be noted: H69AR lung tumor cells viability, ATP luminescence, 72 h; at 10 µM; stronger effect = lower value.
A short description of test [4]: MRP1 drug-resistance reversers in H69AR cells – cell-based, doxorubicin co-treatment, pilot screen (AID 601;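 active = viability loss from added drug above about 55%, and viability with drug at most 40%, in both replicates, limit read from the data, passing the limit was not always enough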). Particulars: CellTiter-Glo, 72 h, at 10 µM; for differential viability (reversal): stronger effect = higher value.
Test [5] in a line: yeast transport mutant growth inhibition pilot in 384-well plates, post-Golgi transport modulator project (AID 636; in the data active = inhibition above about 31%). Particulars: absorbance 615 nm, about 18 h, stronger effect = higher value.
A short description of test [6]: growth suppression of yeast trafficking mutant, preliminary HTS, modulators of trafficking downstream of Golgi apparatus project, 1536-format plate, OD 615 nm (AID 637; in the data active = inhibition above about 30%). Particulars: yeast transport mutant growth, absorbance 615 nm, 18 h; stronger effect = higher value.
[7] abbreviates: H69AR cells + 2 uM doxorubicin, measured here: viability with 2 uM doxorubicin, stronger effect = lower value.
[8] abbreviates: H69AR cells, compound alone cytotoxicity.

Activity calls are given as the source filed them.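 The calls were made as follows, unless noted: active = viability at or under a set limit in both replicates, limit being median viability minus 3 SD (cut at about 48% in these data, passing the limit was not always enough); inconclusive = at or under the limit in just one replicate; inactive = at or above the limit in both replicates.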

For orientation: viability means a read-out of living cells in per cent, often relative to untreated cells. One may read the inhibition as the relative decrease from the control value, in per cent. In the case of `Cn1c(-c2ccccc2)cnc1SCc1nc2ccccc2c(=O)[nH]1`, the viability in test [1] was 107% (inactive); in test [2], 105% (inactive); in test [3] it was 101% (inactive); in test [4] (setting [7]), 82.5%; in test [4] (setting [8]), 101%. Further, the differential viability (reversal) in test [4] (H69AR cells + 2 uM doxorubicin) was 18.1% (inactive). Besides, the results for the inhibition in test [5] and in test [6] were -2.53% (inactive) and 4.18% (inactive), respectively.
For the compound `O=C1CCCN1Cc1ncnn1-c1ccccc1`, the viability in test [1] is 89% (inactive); in test [2], 108% (inactive); in test [3], 112% (inactive); in test [4] (setting [7]), 97.1%; in test [4] (setting [8]), 112%. Besides, the differential viability (reversal) in test [4] (H69AR cells + 2 uM doxorubicin) is 14.7% (inactive). Further, the inhibition in test [5] is 0.27% (inactive); in test [6] it was -6.55% (inactive).
For the compound `Cc1nn(C)cc1C1C2=C(CC(C)(C)CC2=O)OC2=C1C(=O)CC(C)(C)C2`, the viability is 74% (inactive) in test [1]; 110% (inactive) in test [2]; 89.8% (inactive) in test [3]; 95.6% in test [4] (setting [7]); 89.8% in test [4] (setting [8]). Besides, the differential viability (reversal) in test [4] (H69AR cells + 2 uM doxorubicin) is -5.79% (inactive). The inhibition in test [5] is -6.62% (inactive); in test [6], 0.18% (inactive).
`CS(=O)(=O)N(CC(=O)N1CCc2ccccc2C1)c1ccc2c(c1)OCO2`: the viability is 129% (inactive) in test [1]; 102% (inactive) in test [2]; 102% (inactive) in test [3]; 87.8% in test [4] (setting [7]); 102% in test [4] (setting [8]). Moreover, the differential viability (reversal) in test [4] (H69AR cells + 2 uM doxorubicin) is 14.2% (inactive). For the same compound, the inhibition is -1.04% (inactive) in test [5] and 2.13% (inactive) in test [6].
In the case of `CN(C(=O)C1CCCO1)c1nnc(-c2ccncc2)s1` (stereo unspecified), the viability is 81% (inactive) in test [1]; 111% (inactive) in test [2]; 100% (inactive) in test [3]; 92.7% in test [4] (setting [7]); 100% in test [4] (setting [8]). Also, the differential viability (reversal) in test [4] (H69AR cells + 2 uM doxorubicin) was 7.37% (inactive). Moreover, the inhibition in test [5] is -3.24% (inactive); in test [6], -1.82% (inactive).
For `CCOc1cc(C(=O)N(C)Cc2cc3cc(OC)ccc3[nH]c2=O)cc(OCC)c1OCC`, the viability is 88% (inactive) in test [1]; 114% (inactive) in test [2]; 95.1% (inactive) in test [3]; 96.2% in test [4] (setting [7]); 95.1% in test [4] (setting [8]). In addition, the differential viability (reversal) in test [4] (H69AR cells + 2 uM doxorubicin) was -1.01% (inactive). Moreover, the inhibition in test [5] is -4.46% (inactive); in test [6], 17.3% (inactive).
For the compound `O=C(COC(=O)c1cnccn1)Nc1ccc2c(c1)OCO2`, the viability in test [1] is 130% (inactive); in test [2], 82% (inactive); in test [3], 91.6% (inactive); in test [4] (setting [7]) it was 88.7%; in test [4] (setting [8]) it was 91.6%. Moreover, in test [4] (H69AR cells + 2 uM doxorubicin), the differential viability (reversal) is 2.88% (inactive). Further, the inhibition is 0.65% (inactive) in test [5] and 2.46% (inactive) in test [6].
Turning to `Cc1cc(NC(=O)C(C)(C)C)no1`, the viability in test [1] was 82% (inactive); in test [2], 92.7% (inactive); in test [3], 99.2% (inactive); in test [4] (setting [7]) it was 83.3%; in test [4] (setting [8]), 99.2%. The differential viability (reversal) in test [4] (H69AR cells + 2 uM doxorubicin) was 16% (inactive). Further, the inhibition is -1.2% (inactive) in test [5] and -0.73% (inactive) in test [6].
`CCCCCc1nnc(NC(=O)Cc2cccs2)s1`: the viability in test [1] was 74% (inactive); in test [2] it was 110% (inactive); in test [3], 102% (inactive); in test [4] (setting [7]), 90.8%; in test [4] (setting [8]), 102%. In test [4] (H69AR cells + 2 uM doxorubicin), the differential viability (reversal) was 10.7% (inactive). The inhibition is -6.71% (inactive) in test [5] and 3.64% (inactive) in test [6].
Take `O=C(CSc1nnc(-c2ccc(Br)cc2)n1C1CCCCC1)N1CCCC1`: the viability in test [1] was 64% (inactive); in test [2], 113% (inactive); in test [3], 80.2% (inactive); in test [4] (setting [7]) it was 87.1%; in test [4] (setting [8]) it was 80.2%. In addition, in test [4] (H69AR cells + 2 uM doxorubicin), the differential viability (reversal) is -6.92% (inactive). Further, the values for the inhibition in test [5] and in test [6] were -6.58% (inactive) and -2% (inactive), respectively.
Regarding `Cc1cc(NC(=O)CSc2nc(C3CCCCC3)nc3ccccc23)no1`, the viability in test [1] is 101% (inactive); in test [2], 99.8% (inactive); in test [3] it was 80% (inactive); in test [4] (setting [7]), 63.9%; in test [4] (setting [8]), 80%. For the same compound, in test [4] (H69AR cells + 2 uM doxorubicin), the differential viability (reversal) is 16.2% (inactive). Besides, the values for the inhibition in test [5] and in test [6] were -0.8% (inactive) and -2% (inactive), respectively.
For `O=C(NC1CCCCC1NC(=O)c1ccco1)c1ccco1` (stereo unspecified), the viability was 93% (inactive) in test [1]; 94.2% (inactive) in test [2]; 90% (inactive) in test [3]; 94.5% in test [4] (setting [7]); 90% in test [4] (setting [8]). For the same compound, in test [4] (H69AR cells + 2 uM doxorubicin), the differential viability (reversal) is -4.53% (inactive). The inhibition is 0.53% (inactive) in test [5] and 3.27% (inactive) in test [6].
